Values after ≈ are worked out from the molar mass of the structure shown.

The target in data set [1] is T1, Aryl hydrocarbon receptor (Homo sapiens, UniProt P35869).
T1 sequence (P35869 whole entry): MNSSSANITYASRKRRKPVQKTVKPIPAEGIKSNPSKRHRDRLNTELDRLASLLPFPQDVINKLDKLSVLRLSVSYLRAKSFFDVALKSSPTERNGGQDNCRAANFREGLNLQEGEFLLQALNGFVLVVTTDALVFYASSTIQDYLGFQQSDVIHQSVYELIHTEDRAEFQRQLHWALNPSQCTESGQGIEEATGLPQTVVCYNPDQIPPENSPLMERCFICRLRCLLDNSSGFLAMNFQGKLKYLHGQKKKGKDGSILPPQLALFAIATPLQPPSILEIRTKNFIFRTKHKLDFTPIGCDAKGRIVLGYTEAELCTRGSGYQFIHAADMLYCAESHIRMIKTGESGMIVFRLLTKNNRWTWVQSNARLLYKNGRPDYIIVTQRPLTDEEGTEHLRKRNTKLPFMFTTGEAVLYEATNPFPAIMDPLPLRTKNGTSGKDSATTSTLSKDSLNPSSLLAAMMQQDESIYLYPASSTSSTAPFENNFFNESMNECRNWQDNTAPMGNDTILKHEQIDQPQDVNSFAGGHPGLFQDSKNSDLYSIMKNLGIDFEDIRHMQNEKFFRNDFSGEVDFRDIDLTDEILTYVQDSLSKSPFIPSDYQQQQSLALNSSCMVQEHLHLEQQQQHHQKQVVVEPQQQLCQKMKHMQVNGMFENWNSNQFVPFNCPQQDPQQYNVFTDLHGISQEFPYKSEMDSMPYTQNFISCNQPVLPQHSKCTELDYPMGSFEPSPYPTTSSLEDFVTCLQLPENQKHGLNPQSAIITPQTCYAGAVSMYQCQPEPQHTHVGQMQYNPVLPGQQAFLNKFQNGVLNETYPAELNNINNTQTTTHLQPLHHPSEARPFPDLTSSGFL
The data set is described as follows: Agonist activity at aryl hydrocarbon receptor in human MCF7 cells after 24 hrs CYP1A1-dependent EROD assay. It counts as functional, cell-based. The method in brief:
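MCF-7 cells in high-glucose D-MEM with 10% FBS, plated at 5×10^5 cells/mL, settled 4.5 h at 37 °C, then exposed to compound (3% DMSO in added portion) for 24 h. Washed cells were given ethoxyresorufin, dicoumarol and NADPH in PBS for 150 min at 37 °C. Triplicate; EC50 derived.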

Another data set concerns MCF7. The data set is described as follows: Toxicity in human MCF7 cells assessed as effect on cell viability after 24 hrs. Type of data set: cell-based. Particulars: mcf7, 24 h. The method in brief:
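Same MCF-7 plating and 24 h compound exposure as the EROD assay. Medium was then removed, cells were detached with 0.25% trypsin/EDTA and counted.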

Data set [2] in a line: Thermodynamic aqueous solubility in equal volume of ethyl alcohol and 1/15M phosphate buffer at pH 7.4. Type of data set: physicochemical. Particulars: 1:1 (v/v) ethyl alcohol / 1/15 M phosphate buffer. The method in brief: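 About 1 mg solid ground in agate mortar, suspended in 1.0 mL of a 1:1 mix of 1/15 M phosphate buffer (pH 7.4) and EtOH, shaken 48 h at 25 °C. Filtered (0.22 µm), filtrate diluted in DMF, quantified by reversed-phase C18 HPLC with UV at 263–288 nm against a calibration curve, corrected for dilution.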

Data set [3] is described as follows: Aqueous solubility in phosphate buffer at pH 7.4. Type of data set: physicochemical. The method in brief:
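Thermodynamic solubility by the Avdeef–Testa approach. About 1 mg of ground compound went into 1.0 mL of 1/15 M phosphate buffer (pH 7.4) […], shaken 48 h at 25 °C, then filtered (0.22 µm). Filtrate was diluted in DMF and quantified by reversed-phase HPLC-UV (263–288 nm) against a calibration curve.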

Setting [4] is: phosphate buffer, read-out: solubility.

Compound `Cc1ccccc1-c1cc(=O)c2c(ccc3ccccc32)o1` registered an EC50 in data set [1] of over 10 µM. In the data set on MCF7, the Activity entry is given as “Non-toxic”. The thermodynamic solubility in data set [2] was 262 µg/mL (≈ 915 µM).
The compound `Cc1cccc(C)c1-c1cc(=O)c2c(ccc3ccccc32)o1` gave an EC50 in data set [1] of over 10 µM. Moreover, the Activity result in the data set with MCF7 was “Non-toxic”. The compound also displayed a thermodynamic solubility in data set [2] of 1270 µg/mL (≈ 4230 µM).
In data set [1], `O=c1cc(-c2c(F)cccc2F)oc2ccc3ccccc3c12` came in with an EC50 of 0.2 µM. The Activity entry in the data set with MCF7 is reported as “Non-toxic”. In addition, the solubility (thermodynamic) in data set [2] is 248 µg/mL (≈ 804 µM).
Regarding `O=c1cc(-c2ccccc2)oc2ccc3ccccc3c12` [BETA-NAPHTHOFLAVONE], the solubility in data set [3] (setting [4]) was under 0.15 µg/mL. Moreover, the Activity result in the data set on MCF7 is on record as “Non-toxic”. Moreover, the solubility (thermodynamic) in data set [2] is 84.6 µg/mL (≈ 311 µM).
Turning to `O=c1cc(-c2ccccn2)oc2ccc3ccccc3c12`, the EC50 in data set [1] is 0.45 µM. Besides, the Activity entry in the data set with MCF7 was “Non-toxic”. The compound further displayed a solubility (thermodynamic) in data set [2] of 299 µg/mL (≈ 1090 µM).
On to `O=c1cc(-c2ccccc2F)oc2ccc3ccccc3c12`, for which, in data set [1], the EC50 stood at 0.33 µM. Further, the Activity entry in the data set with MCF7 is reported as “Non-toxic”. Also, the solubility (thermodynamic) in data set [2] is 153 µg/mL (≈ 527 µM).
The compound `O=C(NC[C@H](NS(=O)(=O)c1ccccc1)C(=O)O)c1ccc(N2CCC[C@H](N=C3NCCCN3)C2)cc1` came in with a solubility in data set [3] (buffer) of 3.5 µg/mL (≈ 6.62 µM).
In data set [1], `COc1ccccc1-c1cc(=O)c2c(ccc3ccccc32)o1` yielded an EC50 of 0.27 µM. Moreover, the Activity entry with MCF7 was “Non-toxic”. In data set [2], this compound registered a thermodynamic solubility of 45.8 µg/mL (≈ 151 µM).
In the case of `O=C(NC[C@H](NS(=O)(=O)c1ccccc1)C(=O)O)c1ccc(N2CCC(NC3=NCCCN3)CC2)c(F)c1`, the solubility in data set [3] (buffer) stood at 0.6 µg/mL (≈ 1.1 µM).
In the case of `O=C(NC[C@H](NS(=O)(=O)c1ccccc1)C(=O)O)c1ccc(N2CCC(NC3=NCCCN3)CC2)cc1`, in data set [3] (setting [4]), the solubility is under 0.1 µg/mL.

The term EC50 denotes the concentration that produces a half-maximal response. Low values mean an effect from little substance, high ones a need for much substance. As usually defined, the solubility (thermodynamic) is solubility found after equilibrating the solid with the medium. The solubility is the concentration that dissolves in the medium under given conditions.

The values above are taken from ChEMBL document CHEMBL1159127 (Bioorg Med Chem, 2010).
